Source: PubChem (The Scripps Research Institute Molecular Screening Center)
NR2E3 ag-1 – inhibitors of NR2E3-RetCOR corepressor binding, primary screen, NR2E3 agonist project, biochemical, TR-FRET, GST-NR2E3, biotin-RetCOR; AID 2300, 2010; inhibition of corepressor binding, % at 4.78 µM; 1536-well; 320,000 tested, 0.12% active; Photoreceptor-specific nuclear receptor (Homo sapiens), Q9Y5X4;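 active = percent inhibition above the cutoff of mean plus 3 SD of all tested compounds, set per screening campaign, cut at about 20% in these data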;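 note: 0% = DMSO wells and 100% = biotin wells as full block of FRET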
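Material – GST-tagged NR2E3 plus biotinylated RetCOR corepressor · Quantity – NR2E3 fusion 1.35 nM · Times – 5 h incubation at 4 °C · Medium – pH 7.5 Tris-based buffer · Technique – TR-FRET, Eu(K)-anti-GST donor, streptavidin-D2 acceptor, ex 340, em 617/671 nm · Benchmarks – high control biotin, low control 0.6% DMSO · Format – 1536-well plates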
NR2E3 ag-2 – NR2E3 agonists in two-hybrid cells, primary screen, cell-based, luminescence, CHO-S, Gal4-NCOR/VP16-NR2E3; luciferase; inhibition of corepressor binding, % at 3.98 µM; 360,000 tested, 0.35% active; AID 602229, 2012;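 active = inhibition above the mean of all tested compounds plus 3 SD, cut at about 70% in these data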;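 note: 0% = DMSO with NR2E3 transfected cells and 100% = cells lacking NR2E3 construct; higher means lower luciferase signal from less NR2E3 corepressor binding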
PP5 inh – PP5 phosphatase inhibitors, primary screen, biochemical, fluorescence. Serine/threonine-protein phosphatase 5 (Homo sapiens), P53041. purified PP5c, OMFP substrate fluorescence. inhibition, % at 6.7 µM. 320,000 tested, 0.18% active;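 active = inhibition above the campaign's mean inhibition across all tested compounds plus 3 SD, cut at about 9.5% in these data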;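 note: 0% = DMSO only and 100% = 100 µM cantharidin control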
Target sequence (P53041 whole entry, looked up): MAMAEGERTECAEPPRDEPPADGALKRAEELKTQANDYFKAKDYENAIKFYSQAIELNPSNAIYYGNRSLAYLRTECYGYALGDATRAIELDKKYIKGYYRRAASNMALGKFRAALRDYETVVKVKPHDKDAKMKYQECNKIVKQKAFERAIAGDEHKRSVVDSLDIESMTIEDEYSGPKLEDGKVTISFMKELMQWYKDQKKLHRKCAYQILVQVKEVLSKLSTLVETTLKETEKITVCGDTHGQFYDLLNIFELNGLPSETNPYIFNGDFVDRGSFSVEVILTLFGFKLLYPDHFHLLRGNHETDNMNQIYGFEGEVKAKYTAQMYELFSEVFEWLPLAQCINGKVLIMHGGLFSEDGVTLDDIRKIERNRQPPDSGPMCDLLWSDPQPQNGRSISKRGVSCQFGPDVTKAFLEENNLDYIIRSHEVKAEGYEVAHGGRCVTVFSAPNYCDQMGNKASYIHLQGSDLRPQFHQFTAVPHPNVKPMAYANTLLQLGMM
PP1 counter – PP1-alpha phosphatase inhibitors, primary screen, counter-screen for PP5 inhibitor project, biochemical, fluorescence, OMFP substrate, single point. Serine/threonine-protein phosphatase PP1-alpha catalytic subunit (Homo sapiens), P62136. purified PP1alpha. inhibition, % at 6.7 µM. 320,000 tested, 0.9% active;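 active = inhibition above the mean inhibition of all tested compounds plus 3 SD, computed separately for each screening campaign, cut at about 15% in these data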
PP1 inh confirm – PP1 phosphatase inhibitors, confirmation, biochemical, fluorescence, OMFP substrate, triplicate | shares compounds with PP1 counter | purified PP1alpha | inhibition, % at 6.7 µM | 1,900 tested, 52% active;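 active = mean PP1 inhibition above a set limit taken from the earlier primary screen, cut at about 15% in these data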
PP5 counter – PP5 phosphatase inhibition by PP1 hits, confirmation, counter-screen for PP1 inhibitor project, biochemical, fluorescence, triplicate; purified PP5c, OMFP fluorescence; inhibition, % at 6.7 µM; shares compounds with PP1 counter; 1,900 tested, 4% active;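 active = mean PP5 inhibition over triplicate wells above about 9.5% taken from the earlier PP1 screen, limit read from the data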
* marks the source's active call; other numbers are inactive results; · = not tested or not shown. The list is not random: actives were taken first. Their share in the collection is about 1.3%.

SMILES	NR2E3 ag-1	NR2E3 ag-2	PP5 inh	PP1 counter	PP1 inh confirm	PP5 counter
CC1=NN(c2ccc(C)cc2)C(=O)/C1=C\C=C\c1ccccc1	2.3	-1.0	4.4	0.6	·	·
CCCCN(C)c1c(C)nc2ccc(C(=O)N(C)CCN(C)C)cn12	·	-19.8	·	·	·	·
Cc1c(C(=O)NCc2ccc(Cl)c(Cl)c2)sc(=O)n1Cc1ccc(S(=O)(=O)N(C)C)cc1	·	8.1	·	·	·	·
COc1c(N2CCN(C(=S)NC3CC4CCC3C4)C(C)C2)c(F)cc2c(=O)c(C(=O)O)cn(C3CC3)c12 (centres undefined)	-1.9	-37.2	-1.0	21.4*	38.0*	-5.2
COc1cc2c(cc1OC)C(C(=O)Nc1ccc(F)c(Cl)c1)CC(=O)N2 (centres undefined)	-2.6	14.2	0.0	-2.2	·	·
c1ccc(COc2ccc(-c3sc(Nc4ccccc4)n[n+]3-c3ccccc3)cc2)cc1	-1.6	·	5.0	19.7*	4.9	-0.9
Cc1ccc(C)c(OCCC(=O)NNC(=O)c2cc(C)oc2C)c1	4.4	9.4	2.3	-3.4	·	·
Cc1cc(NC(=O)C2CC(=O)N(c3cccc(Cl)c3)C2)no1 (centres undefined)	5.3	0.4	-1.0	2.2	·	·
N#Cc1ccc(C23CC4(C2)[C@H](CN(Cc2cccnc2)[C@@H]4c2ccccc2)C3c2ccccc2)cc1 (some centres undefined)	-0.6	-4.0	2.1	20.4*	17.3*	-1.6
Cc1ccc(-n2c(O)c(/C=N/Nc3ccc(S(=O)(=O)N4CCOCC4)cc3[N+](=O)[O-])c3ccccc3c2=O)c(C)c1	-1.4	-3.4	1.9	17.6*	17.6*	5.0
COc1ccc(NC(=O)C2C3CCC(O3)C2C(=O)O)c(C)c1 (centres undefined)	-3.5	0.2	65.1*	61.5*	12.3	27.1*
CCCc1cc(-c2ccc3c(c2)COc2c4ccccc4nn2-3)on1	1.7	-103.2	2.3	18.3*	19.4*	-1.0
CC(C)(C)C(=O)Nc1cccc(-c2nc3ccccc3[nH]2)c1	-0.1	-26.3	1.1	23.1*	-1.0	-3.4
C[C@@H]1C[C@H]2[C@@H]3CCC4=CC(=O)C=C[C@]4(C)[C@@]3(Cl)[C@@H](O)C[C@]2(C)[C@@]1(OC(=O)c1ccco1)C(=O)CCl	3.2	6.2	2.7	23.1*	26.6*	-6.1
CCC(NC(=O)OCc1ccccc1)C(=O)Oc1ccc2ccc(=O)oc2c1 (centres undefined)	5.2	-3.9	0.4	1.5	·	·
CN(C)c1ccc(-c2ccnc3c2CC(C)(C(=O)NCc2ccco2)O3)cc1 (centres undefined)	·	-37.3	·	·	·	·
O=C1C=C(O)c2c(O)cc(O)c(O)c2C1=O	-1.7	-21.2	4.5	57.0*	36.9*	-6.7
CS(=O)(=O)c1ccc(C(=O)Nc2ccc(N3CCCC3)cc2)c(Cl)c1	-1.7	-12.4	3.1	0.5	·	·
COc1ccc(C(=O)NCC(=O)Nc2ccc(-c3ccccc3)cc2)cc1	-1.7	-8.9	-1.9	19.8*	32.7*	-2.9
Cc1c([N+](=O)[O-])cc(S(=O)(=O)Nc2ccc(-c3ccc(N4CCCC4)nn3)cc2)cc1[N+](=O)[O-]	1.1	-1.5	1.6	18.9*	21.5*	-2.7
CCOC(=O)C1(Cc2ccccc2)CCCN(C(=O)COc2ccccc2OC)C1 (centres undefined)	·	-106.3	·	·	·	·
O=C(Nc1cccc(NC(=O)c2ccc(Br)o2)n1)c1ccc(Br)o1	-314.3	-20.2	5.2	34.9*	31.4*	-3.6
O=C(CCC1CCCNC1)c1ccccc1 (centres undefined)	0.3	·	1.4	-0.6	·	·
